According to ChEMBL document CHEMBL4819003, “Optimization of novel oxidative DIMs as Nur77 modulators of the Nur77-Bcl-2 apoptotic pathway” (Eur J Med Chem, 2021):
The source made the active and inactive calls. The calls are words filed in the database; no cut-off is given here.

What was measured:
[1] = Half life in female Sprague-Dawley rat at 5 mg/kg, po measured for 36 hrs by LC-MS/MS analysis; format: ADME, organism-based; details: in vivo
[2] = Tmax in female Sprague-Dawley rat at 5 mg/kg, po measured for 36 hrs by LC-MS/MS analysis; format: ADME, organism-based; details: in vivo
In short: (§1)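 Sprague-Dawley rats (200–220 g), three males and three females per route group. Dosed 5 mg/kg orally or 0.5 mg/kg IV as a solution in DMSO/T-80/H2O (1:5:94 by volume). Heparinized blood was drawn from 5 min to 36 h after IV and 1–36 h after oral dosing. Plasma was protein-precipitated with methanol (2% HCl) plus carbamazepine internal standard and assayed by LC-MS/MS. Parameters were taken from concentration-time data; n = 3 per sex, mean ± SD.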

[3] = AUC (0 to t) in male Sprague-Dawley rat at 5 mg/kg, po measured for 36 hrs by LC-MS/MS analysis; format: ADME, organism-based; design: dose 5 mg/kg, time 36 hrs; details: in vivo
In short: (§2)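 Sprague-Dawley rats (200–220 g), three per sex per route, were dosed at 0.5 mg/kg IV or 5 mg/kg PO in DMSO/Tween-80/water (1:5:94). Heparinized blood was drawn from 5 min to 36 h after IV dosing and from 1 h to 36 h after oral dosing. Plasma was deproteinized with methanol (2% HCl) plus carbamazepine internal standard, measured by LC-MS/MS, and reported as mean ± SD.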

[4] = Half life in male Sprague-Dawley rat at 0.5 mg/kg, iv measured for 36 hrs by LC-MS/MS analysis; format: ADME, organism-based; details: in vivo
[5] = Clearance in female Sprague-Dawley rat at 0.5 mg/kg, iv measured for 36 hrs by LC-MS/MS analysis; format: ADME, organism-based; details: in vivo
[6] = MRT(0 to t) in male Sprague-Dawley rat at 5 mg/kg, po measured for 36 hrs by LC-MS/MS analysis; format: ADME, organism-based; details: in vivo; in short: as §1
[7] = Oral bioavailability in male Sprague-Dawley rat at 5 mg/kg measured for 36 hrs by LC-MS/MS analysis; format: ADME, organism-based; details: in vivo; in short: as §1
[8] = MRT(0 to t) in female Sprague-Dawley rat at 0.5 mg/kg, iv measured for 36 hrs by LC-MS/MS analysis; format: ADME, organism-based; details: in vivo
[9] = Half life in female Sprague-Dawley rat at 0.5 mg/kg, iv measured for 36 hrs by LC-MS/MS analysis; format: ADME, organism-based; details: in vivo
[10] = AUC (0 to t) in female Sprague-Dawley rat at 5 mg/kg, po measured for 36 hrs by LC-MS/MS analysis; format: ADME, organism-based; design: dose 5 mg/kg, time 36 hrs; details: in vivo; in short: as §2
[11] = Oral bioavailability in female Sprague-Dawley rat at 5 mg/kg measured for 36 hrs by LC-MS/MS analysis; format: ADME, organism-based; details: in vivo; in short: as §1
HCT-116 = assay: Induction of apoptosis in human HCT-116 cells assessed as PARP cleavage at 0.5 uM measured after 6 hrs by western blot assay; format: functional, cell-based
In short: (§3)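 Cells exposed to 0.5 µM for 6 h. Lysates resolved by SDS-PAGE and blotted to PVDF, blocked in 5% milk/TBST, probed with primary antibodies at 1:1000, ECL detection. Apoptosis scored as the densitometric ratio of cleaved PARP band to intact PARP band; mean ± SD, n = 3.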

MEF = assay: Induction of apoptosis in mouse MEF cells deficient in Bcl2 assessed as PARP cleavage at 0.5 uM measured after 6 hrs by Western blot assay; format: functional, cell-based
In short: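 Wild-type, Nur77−/− or Bcl-2−/− mouse embryonic fibroblasts grown in DMEM with 10% FBS and treated with 0.5 µM for 6 h. PARP cleavage detected by western blot, primary antibodies at 1:1000, ECL.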

[12] = target: Nuclear receptor subfamily 4immunitygroup A member 1 (Homo sapiens, UniProt P22736); assay: Modulation of GFP-Nur77-LBD (unknown origin) transfected in human HEK293T cells co-transfected with Flag-tagged Bcl2 assessed as interaction of Nur77 with Bcl2 in mitochondria at 0.5 uM measured after 2 hrs by confocal microscopy; details: filed as modulator
In short: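 HEK293T cells were lipofectamine-cotransfected with Flag-Bcl-2 and GFP-Nur77 or GFP-Nur77-LBD, then given 0.5 μM compound for 2 h. Cells were fixed in 4% paraformaldehyde, permeabilised with 0.1% Triton X-100, blocked in 1% BSA and stained with anti-Flag plus DAPI. Mitochondrial colocalisation with Bcl-2 was read by confocal microscopy.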

[13] = AUC (0 to t) in male/female Sprague-Dawley rat at 0.5 mg/kg, iv measured for 36 hrs by LC-MS/MS analysis; format: ADME, organism-based; design: dose 0.5 mg/kg, time 36 hrs; details: both, in vivo
In short: (§4)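 Four Sprague-Dawley rats per route (2 male, 2 female; 200–220 g) received 0.5 mg/kg IV or 5 mg/kg PO in DMSO/Tween-80/water (1:5:94). Heparinized blood was taken at 5 min–36 h after IV dosing and at 0.5, 1, 3, 4, 6, 8, 10, 12, 24 and 36 h after oral dosing. Methanol (2% HCl) precipitation with carbamazepine internal standard preceded LC-MS/MS; values are mean ± SD.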

[14] = Oral bioavailability in male/female Sprague-Dawley rat at 5 mg/kg measured for 36 hrs by LC-MS/MS analysis; format: ADME, organism-based; details: both, in vivo
In short: (§5)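 Sprague-Dawley rats (200–220 g), four per route group (2 male, 2 female), given 0.5 mg/kg IV or 5 mg/kg orally in DMSO/T-80/H2O (1:5:94). Heparinized blood was sampled at 5 min–36 h after IV and at 0.5, 1, 3, 4, 6, 8, 10, 12, 24 and 36 h after oral dosing. Plasma was methanol (2% HCl)-precipitated with carbamazepine internal standard and quantified by LC-MS/MS. Parameters reported as mean ± SD.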

[15] = AUC (0 to t) in male/female Sprague-Dawley rat at 5 mg/kg, po measured for 36 hrs by LC-MS/MS analysis; format: ADME, organism-based; design: dose 5 mg/kg, time 36 hrs; details: both, in vivo; in short: as §4
[16] = MRT(0 to t) in male/female Sprague-Dawley rat at 0.5 mg/kg, iv measured for 36 hrs by LC-MS/MS analysis; format: ADME, organism-based; details: in vivo; in short: as §5
[17] = Toxicity in mammary tumor MMTV-PyMT mouse model assessed as changes in body weight at 3 mg/kg, po administered daily for 14 days; format: organism-based; details: in vivo, 336 h, time 14 day
In short: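 Female MMTV-PyMT transgenic mice (FVB/N background), 12 weeks old, randomized n = 6 per group. They received daily oral gavage of 3 mg/kg for 14 days. Drug was dissolved in DMSO and diluted with saline containing 5.0% Tween-80 to 3 mg/mL final. Body weight was recorded after 14 days against untreated controls, mean ± SD.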

[18] = Selectivity index, ratio of IC50 for human MCF-10A cells to IC50 for human BT-549 cells
[19] = Tmax in male/female Sprague-Dawley rat at 5 mg/kg, po measured for 36 hrs by LC-MS/MS analysis; format: ADME, organism-based; details: both, in vivo; in short: as §5
[20] = Cmax in male/female Sprague-Dawley rat at 5 mg/kg, po measured for 36 hrs by LC-MS/MS analysis; format: ADME, organism-based; design: route oral, time 36 hrs, dose 5 mg/kg; details: both, in vivo
BT-549 = assay: Induction of apoptosis in human BT-549 cells assessed as PARP cleavage at 0.5 uM measured after 6 hrs by western blot assay; format: functional, cell-based; in short: as §3
[21] = Volume of distribution at steady state in male/female Sprague-Dawley rat at 0.5 mg/kg, iv measured for 36 hrs by LC-MS/MS analysis; format: ADME, organism-based; details: in vivo; in short: as §5

Nuclear receptor subfamily 4immunitygroup A member 1, sequence (P22736 whole entry, the tested form may be a part): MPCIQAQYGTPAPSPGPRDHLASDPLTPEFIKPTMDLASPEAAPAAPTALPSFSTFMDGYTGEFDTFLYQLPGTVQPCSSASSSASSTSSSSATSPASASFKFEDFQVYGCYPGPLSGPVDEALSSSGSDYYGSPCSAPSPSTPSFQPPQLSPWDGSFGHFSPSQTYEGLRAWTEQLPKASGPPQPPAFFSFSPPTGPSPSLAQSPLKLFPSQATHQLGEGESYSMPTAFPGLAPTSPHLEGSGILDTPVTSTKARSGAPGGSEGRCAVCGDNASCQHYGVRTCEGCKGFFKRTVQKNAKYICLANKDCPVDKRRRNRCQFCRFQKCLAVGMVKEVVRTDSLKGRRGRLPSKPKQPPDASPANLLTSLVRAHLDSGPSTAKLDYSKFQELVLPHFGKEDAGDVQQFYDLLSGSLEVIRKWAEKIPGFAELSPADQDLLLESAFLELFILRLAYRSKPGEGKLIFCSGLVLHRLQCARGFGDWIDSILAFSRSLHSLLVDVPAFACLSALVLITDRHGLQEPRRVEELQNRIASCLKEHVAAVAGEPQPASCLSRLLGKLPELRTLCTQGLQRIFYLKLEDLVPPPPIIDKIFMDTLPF

## CS(=O)(=O)[O-].FC(F)(F)c1ccc([C+](c2c[nH]c3ccccc23)c2c[nH]c3ccccc23)cc1
[1]
  half-life: 6.81 h
[2]
  Tmax: 5.33 h
[3]
  AUC(0-t) at 36 h: 2250 ng·h/mL
[4]
  half-life: 4.05 h
[5]
  CL: 4.67 mL/min/kg
[6]
  MRT last at 36 h: 12.3 h
[7]
  bioavailability: 20.1%
[8]
  MRT: 3.59 h
[9]
  half-life: 5.91 h
[10]
  AUC(0-t) at 36 h: 3950 ng·h/mL
[11]
  bioavailability: 22.8%

## CS(=O)(=O)[O-].Cn1cc([C+](c2ccc(C(F)(F)F)cc2)c2c[nH]c3ccccc23)c2ccccc21
HCT-116
  Activity: Active
MEF
  Activity: inactive
[12]
  Activity: Active
[13]
  AUC(0-t) at 36 h: 501 ng·h/mL
[14]
  bioavailability: 14.6%
[15]
  AUC(0-t) at 36 h: 734 ng·h/mL
[16]
  MRT: 0.56 h
[17]
  Activity: Non-Toxic
[18]
  Ratio IC50: 40
[19]
  Tmax: 3 h
[20]
  Cmax: 57.9 ng/mL
BT-549
  Activity: Active
[21]
  Vdss: 3.69 L/kg
